Legend:
Candida albicans [1] = assay: Antifungal activity against Candida albicans ATCC 10231 after 72 hrs by serial dilution method; settings: ATCC 10231, 72 h
Aspergillus niger [2] = assay: Antifungal activity against Aspergillus niger ATCC 6275 after 72 hrs by serial dilution method; settings: ATCC 6275, 72 h
Aspergillus niger [3] = assay: Antifungal activity against Aspergillus niger ATCC 6275 after 7 days; type: functional; settings: ATCC 6275, 168 h
Method in brief: (§1)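 From fungal MIC plates after 7 days of incubation, the three sub-dose wells showing no growth were streaked onto Sabouraud dextrose agar. MLC was the lowest concentration leaving no viable fungi after subculture on drug-free medium. Three independent experiments were run.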

Staphylococcus aureus [4] = assay: Antibacterial activity against Staphylococcus aureus ATCC 6538 after 5 days; type: functional; settings: ATCC 6538, 120 h
Method in brief: (§2)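 From bacterial MIC plates after 5 days of incubation, the three sub-dose wells showing no growth were streaked onto trypticase soy agar. MLC was the lowest concentration leaving no viable bacteria after subculture on antibiotic-free medium. Three independent experiments were run.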

Pseudomonas aeruginosa [5] = assay: Antibacterial activity against Pseudomonas aeruginosa ATCC 9027 after 24 hrs by serial dilution method; type: functional; settings: ATCC 9027, 24 h
Method in brief: (§3)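 Bacteria were grown overnight on a TSA slant, transferred into M9GY (pH 7.0) and incubated overnight at 30 °C. Third-generation, exponential-phase cells were adjusted to OD660 0.05 (about 5.10⁶–5.10⁷ cfu/mL). Initial solutions in methanol/water 1:1 were serially diluted automatically in microtitre plates. MIC was the lowest concentration with no turbidity after 24 h at 30 °C. Three independent experiments were run.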

Staphylococcus aureus [6] = assay: Antibacterial activity against Staphylococcus aureus ATCC 6538 after 24 hrs by serial dilution method; type: functional; settings: ATCC 6538, 24 h
Method in brief: as §3

Candida albicans [7] = assay: Antifungal activity against Candida albicans ATCC 10231 after 7 days; type: functional; settings: ATCC 10231, 168 h
Method in brief: as §1

Pseudomonas aeruginosa [8] = assay: Antibacterial activity against Pseudomonas aeruginosa ATCC 9027 after 5 days; type: functional; settings: ATCC 9027, 120 h
Method in brief: as §2

SMILES | MIC (Candida albicans [1]) [µM] | MIC (Aspergillus niger [2]) [µM] | MLC (Aspergillus niger [3]) [µM] | MLC (Staphylococcus aureus [4]) [µM] | MIC (Pseudomonas aeruginosa [5]) [µM] | MIC (Staphylococcus aureus [6]) [µM] | MLC (Candida albicans [7]) [µM] | MLC (Pseudomonas aeruginosa [8]) [µM]
C[N+](C)(C)CCCNC(=O)CCCCCCCCCCS | > 1070 | 105 | > 395 | > 395 | 595 | 105 | > 1070 | > 864
C[N+](C)(CCCNC(=O)CCCCCCCCCCS)Cc1ccccc1 | > 1060 | 773 | > 946 | 946 | 980 | 592 | > 1060 | > 1060
CCCCCCCCCCCC[N+](C)(C)CCCCCCCCCCCS | 39.5 | 67.2 | > 92.2 | 73.3 | 326 | 34.7 | > 63.4 | 326
CCCCCCCCCCCC[N+](C)(C)CCCNC(=O)CCCCCCCCCCS | > 688 | 47 | > 61.7 | 38.2 | 184 | 18.7 | > 688 | 184
CCCCCCCCCC[N+](C)(C)CCCCCCCCCCCS | 31.6 | 31.6 | 48 | 48 | 309 | 11.6 | > 61.3 | 309
CCCCCCCCCCCCCC[N+](C)(C)CCCCCCCCCCCS | 1520 | 90 | > 124 | > 1520 | 1120 | 1310 | > 1520 | > 1520
CCCCCCCCCCCCCC[N+](C)(C)CCCNC(=O)CCCCCCCCCCS | > 742 | 56.3 | > 74.2 | 188 | 442 | 188 | > 742 | 599
C[N+](C)(C)CCCCCCCCCCCS | 1120 | 56.6 | > 131 | 56.6 | 557 | 56.6 | > 1900 | > 1120
C[N+](C)(CCCCCCCCCCCS)Cc1ccccc1 | 472 | 351 | 682 | 682 | 1060 | 682 | > 896 | > 1530
CCCCCCCCCC[N+](C)(C)CCCNC(=O)CCCCCCCCCCS | > 677 | 44.1 | > 60.7 | 32.5 | 171 | 17.5 | > 677 | 250
CCCCCCCCCCCCCC[N+](C)(C)Cc1ccccc1 [MIRISTALKONIUM CHLORIDE] | 8.36 | 4.74 | – | – | 93 | 3.2 | – | –

From ChEMBL document CHEMBL1153869, “Preparation and antimicrobial behaviour of quaternary ammonium thiol derivatives able to be grafted on metal surfaces” (2009)
